Key:
Type in all cases: functional
[1] = Growth inhibition of human SNB75 cells after 48 hrs by sulforhodamine B assay; details: SNB-75, 48 h
Summary of the method: (§1)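 NCI-60 panel screen by SRB assay (Rubinstein method). Percentage growth taken from optical density of SRB colour, read before and 48 hrs after exposure to compound or vehicle control. All analogues first screened at 10^-5 M. Analogues giving 60% growth inhibition at that level in at least eight lines then went to a five-concentration dose-response study.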

[2] = Growth inhibition of human COLO205 cells after 48 hrs by sulforhodamine B assay; details: COLO 205, 48 h; summary of the method: as §1
A549 = assay: Growth inhibition of human A549/ATCC cells after 48 hrs by sulforhodamine B assay; details: A549, 48 h; summary of the method: as §1
[3] = Growth inhibition of human LOXIMVI cells after 48 hrs by sulforhodamine B assay; details: LOX IMVI; summary of the method: as §1
[4] = Growth inhibition of human HL-60(TB) cells after 48 hrs by sulforhodamine B assay; details: HL-60, 48 h; summary of the method: as §1
MCF7 = assay: Growth inhibition of human MCF7 cells after 48 hrs by sulforhodamine B assay; details: MCF7, 48 h; summary of the method: as §1
KM12 = assay: Growth inhibition of human KM12 cells after 48 hrs by sulforhodamine B assay; details: KM12, 48 h; summary of the method: as §1
[5] = Growth inhibition of human HCC2998 cells after 48 hrs by sulforhodamine B assay; details: HCC 2998, 48 h; summary of the method: as §1
[6] = Growth inhibition of human SF295 cells after 48 hrs by sulforhodamine B assay; details: SF-295, 48 h; summary of the method: as §1
[7] = Growth inhibition of human HCT116 cells after 48 hrs by sulforhodamine B assay; details: HCT-116, 48 h; summary of the method: as §1
[8] = Growth inhibition of human HOP92 cells after 48 hrs by sulforhodamine B assay; details: HOP-92, 48 h; summary of the method: as §1
[9] = Growth inhibition of human SF268 cells after 48 hrs by sulforhodamine B assay; details: SF-268, 48 h; summary of the method: as §1
K562 = assay: Growth inhibition of human K562 cells after 48 hrs by sulforhodamine B assay; details: K562, 48 h; summary of the method: as §1
[10] = Growth inhibition of human SKOV3 cells after 48 hrs by sulforhodamine B assay; details: SK-OV-3, 48 h; summary of the method: as §1
CAKI-1 = assay: Growth inhibition of human CAKI-1 cells after 48 hrs by sulforhodamine B assay; details: CAKI-1, 48 h; summary of the method: as §1
SR = assay: Growth inhibition of human SR cells after 48 hrs by sulforhodamine B assay; summary of the method: as §1
[11] = Growth inhibition of human NCI-ADR-RES cells after 48 hrs by sulforhodamine B assay; summary of the method: as §1
[12] = Growth inhibition of human HCT15 cells after 48 hrs by sulforhodamine B assay; details: HCT-15, 48 h; summary of the method: as §1
[13] = Growth inhibition of human OVCAR3 cells after 48 hrs by sulforhodamine B assay; details: OVCAR-3, 48 h
Summary of the method: (§2)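 NCI-60 sulforhodamine B screen. Compounds were first tested at a single dose of 10⁻⁵ M; hits, defined as ≥60% growth inhibition in at least eight lines, went on to a five-concentration dose–response. SRB optical density was read before and 48 h after exposure to compound or vehicle. Percentage growth was calculated from OD.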

[14] = Growth inhibition of human HOP62 cells after 48 hrs by sulforhodamine B assay; details: HOP-62, 48 h; summary of the method: as §1
[15] = Growth inhibition of human IGROV1 cells after 48 hrs by sulforhodamine B assay; details: IGROV-1, 48 h; summary of the method: as §1
SK-MEL-2 = assay: Growth inhibition of human SK-MEL-2 cells after 48 hrs by sulforhodamine B assay; details: SK-MEL-2, 48 h; summary of the method: as §1
HT-29 = assay: Growth inhibition of human HT-29 cells after 48 hrs by sulforhodamine B assay; details: HT-29, 48 h; summary of the method: as §1
NCI-H23 = assay: Growth inhibition of human NCI-H23 cells after 48 hrs by sulforhodamine B assay; details: NCI-H23, 48 h; summary of the method: as §1
CCRF-CEM = assay: Growth inhibition of human CCRF-CEM cells after 48 hrs by sulforhodamine B assay; summary of the method: as §1
ACHN = assay: Growth inhibition of human ACHN cells after 48 hrs by sulforhodamine B assay; summary of the method: as §1
786-0 = assay: Growth inhibition of human 786-0 cells after 48 hrs by sulforhodamine B assay; details: 786-0, 48 h; summary of the method: as §1
A498 = assay: Growth inhibition of human A498 cells after 48 hrs by sulforhodamine B assay; details: A498, 48 h; summary of the method: as §2
[16] = Growth inhibition of human RPMI8226 cells after 48 hrs by sulforhodamine B assay; details: RPMI-8226, 48 h; summary of the method: as §1
MDA-MB-435 = assay: Growth inhibition of human MDA-MB-435 cells after 48 hrs by sulforhodamine B assay; details: MDA-MB-435, 48 h; summary of the method: as §2
MDA-MB-468 = assay: Growth inhibition of human MDA-MB-468 cells after 48 hrs by sulforhodamine B assay; details: MDA-MB-468, 48 h; summary of the method: as §1
U-251 = assay: Growth inhibition of human U251 cells after 48 hrs by sulforhodamine B assay; details: U-251, 48 h; summary of the method: as §1
SK-MEL-5 = assay: Growth inhibition of human SK-MEL-5 cells after 48 hrs by sulforhodamine B assay; details: SK-MEL-5, 48 h; summary of the method: as §1
NCI-H460 = assay: Growth inhibition of human NCI-H460 cells after 48 hrs by sulforhodamine B assay; details: NCI-H460, 48 h; summary of the method: as §1
[17] = Growth inhibition of human PC3 cells after 48 hrs by sulforhodamine B assay; details: PC-3, 48 h; summary of the method: as §1
MDA-MB-231 = assay: Growth inhibition of human MDA-MB-231 cells after 48 hrs by sulforhodamine B assay; details: MDA-MB-231, 48 h; summary of the method: as §1
[18] = Growth inhibition of human DU145 cells after 48 hrs by sulforhodamine B assay; details: DU-145, 48 h; summary of the method: as §1
[19] = read-out: LD50 (the source's name)

## COc1ccc(-c2n[nH]nc2-c2cc(OC)cc(OC)c2)cc1
[1]
  GI50: 14 nM
[1]; [19]
  CC50: > 100000 nM
[2]
  GI50: 149 nM
[2]; [19]
  CC50: > 100000 nM
A549
  GI50: 37 nM
A549; [19]
  CC50: > 100000 nM
[3]
  GI50: 76 nM
[3]; [19]
  CC50: > 100000 nM
[4]
  GI50: 23 nM
[4]; [19]
  CC50: > 100000 nM
MCF7
  GI50: 25 nM
MCF7; [19]
  CC50: > 100000 nM
KM12
  GI50: 30 nM
KM12; read-out: LD50
  LC50 (concentration killing 50% of cells): > 100000 nM
[5]
  GI50: 46 nM
[5]; [19]
  CC50: > 100000 nM
[6]
  GI50: 11 nM
[6]; [19]
  CC50: > 100000 nM
[7]
  GI50: < 10 nM
[7]; [19]
  CC50: > 100000 nM
[8]
  GI50: < 10 nM
[8]; [19]
  CC50: > 100000 nM
[9]
  GI50: 177 nM
[9]; [19]
  CC50: > 100000 nM
K562
  GI50: < 10 nM
K562; [19]
  CC50: > 100000 nM
[10]
  GI50: 46 nM
[10]; read-out: LD50
  LC50 (concentration killing 50% of cells): > 100000 nM
CAKI-1
  GI50: 50 nM
CAKI-1; [19]
  CC50: > 100000 nM
SR
  GI50: < 10 nM
SR; read-out: LD50
  LC50 (concentration giving 50% net cell kill): > 100000 nM
[11]
  GI50: < 10 nM
[11]; [19]
  CC50: > 100000 nM
[12]
  GI50: < 10 nM
[12]; [19]
  CC50: > 100000 nM
[13]
  GI50: 24 nM
[13]; read-out: LD50
  LC50 (concentration giving 50% net cell kill): > 100000 nM
[14]
  GI50: 25 nM
[14]; read-out: LD50
  LC50 (concentration killing 50% of cells): > 100000 nM
[15]
  GI50: 51 nM
[15]; [19]
  CC50: > 100000 nM
SK-MEL-2
  GI50: 56 nM
SK-MEL-2; [19]
  CC50: > 100000 nM
HT-29
  GI50: 48 nM
HT-29; read-out: LD50
  LC50 (concentration killing 50% of cells): > 100000 nM
NCI-H23
  GI50: 38 nM
NCI-H23; read-out: LD50
  LC50 (concentration giving 50% cell kill): > 100000 nM
CCRF-CEM
  GI50: 32 nM
CCRF-CEM; read-out: LD50
  LC50 (concentration killing 50% of cells): > 100000 nM
ACHN
  GI50: 145 nM
ACHN; [19]
  CC50: > 100000 nM
786-0
  GI50: 15 nM
786-0; read-out: LD50
  LC50 (concentration killing 50% of cells): > 100000 nM
A498
  GI50: < 10 nM
A498; read-out: LD50
  LC50 (50% net cell kill): > 100000 nM
[16]
  GI50: 37 nM
[16]; [19]
  CC50: > 100000 nM
MDA-MB-435
  GI50: < 10 nM
  TGI: 10 nM
MDA-MB-435; read-out: LD50
  LC50 (concentration killing 50% of cells): > 100000 nM
MDA-MB-468
  GI50: 23 nM
MDA-MB-468; [19]
  CC50: > 100000 nM
U-251
  GI50: 38 nM
U-251; [19]
  CC50: > 100000 nM
SK-MEL-5
  GI50: 27 nM
SK-MEL-5; [19]
  CC50: > 100000 nM
NCI-H460
  GI50: 34 nM
NCI-H460; [19]
  CC50: > 100000 nM
[17]
  GI50: 42 nM
[17]; [19]
  CC50: > 100000 nM
MDA-MB-231
  GI50: 46 nM
MDA-MB-231; [19]
  CC50: > 100000 nM
[18]
  GI50: 45 nM
[18]; [19]
  CC50: > 100000 nM
